Data: ChEMBL document CHEMBL1155254, “Diketoacid-genre HIV-1 integrase inhibitors containing enantiomeric arylamide functionality” (Bioorg Med Chem, 2009)

Biological target: T1, Human immunodeficiency virus type 1 integrase (Human immunodeficiency virus 1, UniProt Q7ZJM1)
Assay: Inhibition of HIV1 integrase 3'-processing activity expressed in Escherichia coli by PAGE
Summary of the method: (§1)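 Recombinant IN expressed in E. coli and purified with 10% glycerol in all buffers. 10 μL reactions held 400 nM IN, 20 nM 5'-end [³²P]-labeled oligonucleotide substrate and inhibitor at various concentrations, with 10% DMSO controls. Buffer was 50 mM MOPS pH 7.2 with 7.5 mM MgCl₂ (final), 30 min at 37 °C. Stopped with EDTA/formamide loading dye.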

T1 sequence (Q7ZJM1 whole entry): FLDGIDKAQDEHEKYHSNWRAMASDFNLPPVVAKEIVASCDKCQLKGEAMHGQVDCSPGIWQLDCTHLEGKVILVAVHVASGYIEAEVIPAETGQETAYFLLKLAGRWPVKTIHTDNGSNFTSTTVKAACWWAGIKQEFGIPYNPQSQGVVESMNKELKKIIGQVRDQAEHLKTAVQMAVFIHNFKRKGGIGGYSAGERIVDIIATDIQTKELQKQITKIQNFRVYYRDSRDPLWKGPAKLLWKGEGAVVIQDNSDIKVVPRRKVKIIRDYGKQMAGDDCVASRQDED

| IC50 [µM] | Compound |
| --- | --- |
| > 333 | C[C@H](C1CCCc2ccccc21)N1Cc2ccc(O)c(O)c2C1=O (stereo partly specified) |
| 128 | O=C1c2ccc(O)c(O)c2C(=O)N1[C@H]1CCc2ccccc21 |
| > 111 | C[C@@H](c1cccc2ccccc12)N1Cc2ccc(O)c(O)c2C1=O |
| 157 | O=C1c2ccc(O)c(O)c2C(=O)N1CCc1ccccc1 |
| > 333 | C[C@H](C1CCc2ccccc21)N1Cc2ccc(O)c(O)c2C1=O (stereo partly specified) |
| > 333 | C[C@H](c1ccccc1)N1Cc2ccc(O)c(O)c2C1=O |
| 24 | O=C1c2c(ccc(O)c2O)CN1Cc1ccc2ccccc2c1 |
| > 333 | C[C@@H](c1ccccc1)N1Cc2ccc(O)c(O)c2C1=O |
| 37 | O=C1c2ccc(O)c(O)c2C(=O)N1C1Cc2ccccc2C1 |
| 111 | O=C1c2ccc(O)c(O)c2C(=O)N1[C@H]1CCCc2ccccc21 |
| > 111 | C[C@@H](c1ccc2ccccc2c1)N1Cc2ccc(O)c(O)c2C1=O |
| 150 | O=C1c2ccc(O)c(O)c2C(=O)N1Cc1cccc2ccccc12 |
| 18 | O=C1c2ccc(O)c(O)c2C(=O)N1Cc1ccc2ccccc2c1 |
| > 111 | C[C@H](c1cccc2ccccc12)N1Cc2ccc(O)c(O)c2C1=O |
| > 333 | O=C1c2ccc(O)c(O)c2C(=O)N1[C@@H]1CCCc2ccccc21 |
| > 111 | C[C@H](c1ccc2ccccc2c1)N1Cc2ccc(O)c(O)c2C1=O |
| 290 | O=C1c2ccc(O)c(O)c2C(=O)N1[C@@H]1CCc2ccccc21 |
| > 333 | C[C@@H](C1CCc2ccccc21)N1Cc2ccc(O)c(O)c2C1=O (stereo partly specified) |
| > 333 | C[C@@H](C1CCCc2ccccc21)N1Cc2ccc(O)c(O)c2C1=O (stereo partly specified) |
| > 333 | O=C1c2c(ccc(O)c2O)CN1C1Cc2ccccc2C1 |

Biological target: T1, Human immunodeficiency virus type 1 integrase
Assay: Inhibition of HIV1 integrase strand transfer activity expressed in Escherichia coli by PAGE
Summary of the method: as §1

| IC50 [µM] | Compound |
| --- | --- |
| 0.39 | O=C1c2ccc(O)c(O)c2C(=O)N1Cc1ccccc1 |
| 121 | C[C@H](C1CCCc2ccccc21)N1Cc2ccc(O)c(O)c2C1=O (stereo partly specified) |
| 1.8 | O=C1c2ccc(O)c(O)c2C(=O)N1[C@H]1CCc2ccccc21 |
| 4 | C[C@@H](c1cccc2ccccc12)N1Cc2ccc(O)c(O)c2C1=O |
| 6.8 | O=C1c2ccc(O)c(O)c2C(=O)N1CCc1ccccc1 |
| 99 | C[C@H](C1CCc2ccccc21)N1Cc2ccc(O)c(O)c2C1=O (stereo partly specified) |
| 100 | C[C@H](c1ccccc1)N1Cc2ccc(O)c(O)c2C1=O |
| 0.8 | O=C1c2c(ccc(O)c2O)CN1Cc1ccc2ccccc2c1 |
| 45 | C[C@@H](c1ccccc1)N1Cc2ccc(O)c(O)c2C1=O |
| 4 | O=C1c2ccc(O)c(O)c2C(=O)N1C1Cc2ccccc2C1 |
| 10 | O=C1c2ccc(O)c(O)c2C(=O)N1[C@H]1CCCc2ccccc21 |
| 4.6 | C[C@@H](c1ccc2ccccc2c1)N1Cc2ccc(O)c(O)c2C1=O |
| 0.72 | O=C1c2ccc(O)c(O)c2C(=O)N1Cc1cccc2ccccc12 |
| 0.96 | O=C1c2ccc(O)c(O)c2C(=O)N1Cc1ccc2ccccc2c1 |
| 48.3 | C[C@H](c1cccc2ccccc12)N1Cc2ccc(O)c(O)c2C1=O |
| 81 | O=C1c2ccc(O)c(O)c2C(=O)N1[C@@H]1CCCc2ccccc21 |
| 24 | C[C@H](c1ccc2ccccc2c1)N1Cc2ccc(O)c(O)c2C1=O |
| 12 | O=C1c2ccc(O)c(O)c2C(=O)N1[C@@H]1CCc2ccccc21 |
| 6 | C[C@@H](C1CCc2ccccc21)N1Cc2ccc(O)c(O)c2C1=O (stereo partly specified) |
| 9 | C[C@@H](C1CCCc2ccccc21)N1Cc2ccc(O)c(O)c2C1=O (stereo partly specified) |
| 23 | O=C1c2c(ccc(O)c2O)CN1C1Cc2ccccc2C1 |
